The test system of one data set is J774 mouse macrophages. As to the kind of experiment: total phospholipid and cholesterol content, macrophages. The class given is cell-based. Conditions: 24 h, telavancin 90 mg/L, vancomycin 50 mg/L, oritavancin 25 mg/L, n = 6–8; for total cholesterol content: control 72 ± 3 nmol/mg of protein; for total phospholipid content: control 204 ± 10 nmol/mg of protein.
The test system of data set [1] is J774 macrophages. As to the kind of experiment: electron microscopy with morphometric analysis of lysosomal changes, macrophages. The class given is cell-based, mouse. As to conditions: 24 h.
For data set [2] the following is noted: cited from earlier work.
In data set [3] the test system is rat embryo fibroblasts. As to the kind of experiment: electron microscopy with morphometric analysis of lysosomal changes, fibroblasts. The class given is cell-based. As to conditions: 72 h.
Data set [4] deals with J774 macrophages. Description: cellular uptake, accumulation and efflux. In kind it is in vitro ADME, mouse.
In data set [5] the test system is J774 macrophages. Description: release of lactate dehydrogenase. In kind it is cell-based, mouse. As to conditions: 24 h incubation, telavancin 90 mg/L, vancomycin 50 mg/L, oritavancin 25 mg/L (human Cmax), controls 5.0 ± 0.2%, n = 3. Summed up:
(§1)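 LDH release into the culture medium was measured after exposure to the test compound to assess pericellular membrane integrity. J774 macrophages were grown in RPMI 1640 and rat embryo fibroblasts in Dulbecco's modified Eagle's medium, both with 10% fetal calf serum.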

For data set [6], the system named is rat embryo fibroblasts. Description: cellular uptake. In kind it is in vitro ADME. Conditions: stated for both cell types.
The test system of data set [7] is rat embryo fibroblasts. Description: release of lactate dehydrogenase. The class given is cell-based. Conditions: 72 h incubation, telavancin 90 mg/L, vancomycin 50 mg/L, oritavancin 25 mg/L (human Cmax), controls 13.4 ± 3.7%, n = 3. In short, it runs like this:
as §1

Data set [8] deals with J774 macrophages. Description: subcellular distribution by cell fractionation and isopycnic centrifugation. The class given is in vitro ADME, mouse. Conditions: 24 h, 90 mg/L. Summed up:
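J774 macrophages were exposed 24 h at 37°C to 90 mg/L labelled test compound in 10% serum medium. They were then scraped into 0.25 M sucrose/1 mM EGTA/3 mM imidazole pH 7.4 and homogenised. Low-speed spin gave unbroken cells/nuclei; high-speed spin split granules/membranes from supernatant. The granule fraction was run on an isopycnic sucrose gradient, with densities standardised 1.08–1.21. Radioactivity, protein and marker enzymes were measured, expressed as % recovered per fraction.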

In data set [9] the test system is rat embryo fibroblasts. Description: total phospholipid and cholesterol content, fibroblasts. In kind it is cell-based. As to conditions: 72 h, telavancin 90 mg/L, vancomycin 50 mg/L, oritavancin 25 mg/L, n = 6–8; for total cholesterol content: control 130 ± 16 nmol/mg of protein; for total phospholipid content: control 295 ± 8 nmol/mg of protein.
Data set [10] concerns J774 macrophages. Conditions: cited from earlier work; for accumulation level in macrophages: recorded previously in the same conditions (macrophages, 24 h).

Consider three molecules from publication PMC2386079 (Journal of Antimicrobial Chemotherapy, 2008).

What is called half-life is how long it takes for the measured level to halve.

Read-outs that look alike come from different tables or passages of the source.

For the molecule Telavancin, the total cholesterol content entry in the data set on J774 mouse macrophages and with rat embryo fibroblasts [9] was “slight but not significant increase” in each case. The total phospholipid content entry in the data set with J774 mouse macrophages and with rat embryo fibroblasts [9] was “Neither telavancin nor vancomycin caused detectable increase” throughout. Besides, the “ultrastructural alterations (electron microscopy)” value was “enlargement of lysosomes that were filled with a pleiotropic material” in the data set with J774 macrophages [1] (J774 macrophages, 90 mg/L) and “enlargement of lysosomes that were filled with a pleiotropic material” with rat embryo fibroblasts [3] (90 mg/L). Moreover, the “morphometric changes compared with vancomycin” value is “changes similar to those seen with 50 mg/L vancomycin” in the data set with J774 macrophages [1] (macrophages, 25 mg/L telavancin vs 50 mg/L vancomycin) and “changes similar to those seen with 50 mg/L vancomycin” in the data set with rat embryo fibroblasts [3] (90 mg/L telavancin vs 50 mg/L vancomycin). Moreover, the “morphometric alterations compared with oritavancin” value in the data set on J774 macrophages [1] (macrophages, 90 mg/L telavancin vs 20 mg/L oritavancin) is on record as “considerably milder than in cells incubated with 20 mg/L oritavancin”; in the data set on rat embryo fibroblasts [3] (90 mg/L telavancin vs 20 mg/L oritavancin), “considerably milder than in cells incubated with 20 mg/L oritavancin”. Also, the “human Cmax” value in data set [2] is 90 µg/mL. Also, the half-life in data set [2] (serum, once-daily administration) is reported as 7.5 h. The “cellular concentration in human alveolar macrophages” value in [2] (within 8–24 h after systemic administration of therapeutic doses) is given as ~ 50 mg/L. Also, in the data set on J774 macrophages [4] (24 h), the “accumulation level in macrophages” value is around 45 fold. Also, in the data set with J774 macrophages [4] (initial uptake 12 h at 90 mg/L, then drug-free medium for 24 h), the “apparent rate of efflux relative to influx (fold lower)” value is on record as around 5.7 fold. Further, the “uptake rate without serum relative to with serum (fold faster)” value with J774 macrophages [4] (medium not supplemented with calf serum, 5 h, 10–90 mg/L, data not shown) is ~ 1.7 fold. The “clearance rate (abstract)” value in the data set with J774 macrophages [4] (stated for both cell types) and in the data set on rat embryo fibroblasts [6] was ~10 mL/g of protein/h each time. The results for the “release of lactate dehydrogenase” value in the data set on J774 macrophages [5] and with rat embryo fibroblasts [7] were 4.9 ± 1.0% and 16.9 ± 2.5%, respectively. The “cell-associated drug recovered in supernatant fraction” value with J774 macrophages [8] (N-acetyl-β-glucosaminidase 6%) is 10%. Also, the “cell-associated drug recovered in unbroken cells/nuclei fraction” value in the data set with J774 macrophages [8] (N-acetyl-β-glucosaminidase 27%) amounted to 35%. For the same molecule, the “cell-associated drug recovered in granules/membranes fraction” value in the data set with J774 macrophages [8] (N-acetyl-β-glucosaminidase 67%) amounted to 55%.

Turning to `CN[C@H](CC(C)C)C(=O)N[C@H]1C(=O)N[C@@H](CC(N)=O)C(=O)N[C@H]2C(=O)N[C@H]3C(=O)N[C@H](C(=O)N[C@H](C(=O)O)c4cc(O)cc(O)c4-c4cc3ccc4O)[C@H](O)c3ccc(c(Cl)c3)Oc3cc2cc(c3O[C@@H]2O[C@H](CO)[C@@H](O)[C@H](O)[C@H]2O[C@H]2C[C@](C)(N)[C@H](O)[C@H](C)O2)Oc2ccc(cc2Cl)[C@H]1O` [vancomycin, Vancomycin], the total cholesterol content entry with J774 mouse macrophages and in the data set on rat embryo fibroblasts [9] was “slight but not significant increase” in each case. For the same molecule, the total phospholipid content result in the data set with J774 mouse macrophages and in the data set on rat embryo fibroblasts [9] was “Neither telavancin nor vancomycin caused detectable increase” in each case. The “human Cmax” value in [2] was 50 µg/mL. Besides, the “release of lactate dehydrogenase” value is given as 5.0 ± 1.5% with J774 macrophages [5] and 17.1 ± 1.3% in the data set with rat embryo fibroblasts [7]. Further, the “accumulation level in macrophages” value in the data set with J774 macrophages [10] is listed as around 8 fold.

With Oritavancin, the total cholesterol content entry is “marked, statistically significant increase” with J774 mouse macrophages and “marked, statistically significant increase” in the data set with rat embryo fibroblasts [9]. The total phospholipid content result with J774 mouse macrophages and in the data set on rat embryo fibroblasts [9] was “significant increases” throughout. Also, the “human Cmax” value in data set [2] is 25 µg/mL. For the same molecule, the “release of lactate dehydrogenase” value in the data set on J774 macrophages [5] came to 15.5 ± 1.5%; in the data set with rat embryo fibroblasts [7] it was 18.2 ± 3.0%. In addition, in the data set with J774 macrophages [10] (J774 macrophages), the “initial uptake clearance rate” value is recorded as ~150 µL/mg of protein/h. Besides, in the data set on J774 macrophages [10], the “accumulation level in macrophages” value is listed as around 370 fold.
